Laboratory results published in ChEMBL document CHEMBL4354865 (J Med Chem, 2020).
pIC50, pKd: −log10 of the molar value. Each block holds one compound with its values, some of them ahead of it. Activity calls are given as the source filed them. No cut-off for these calls is given here.

How the values were obtained:
[1] = Cytotoxicity against human A375 cells assessed as cell viability at 1 uM measured after 48 hrs by MTT assay relative to control; format: cell-based, A-375; conditions: read-out: Activity
In short: (§1)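 A375 cells, unstimulated or stimulated with recombinant human IFN-γ, were left untreated or treated with 1 µM compound for 48 h. L-Kyn was measured by HPLC and cell viability was assessed.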

[2] = molecular target: T1, Indoleamine 2,3-dioxygenase 1 (Homo sapiens, UniProt P14902); assay: Inhibition of IDO1 in IFNgamma-stimulated human A375 cells assessed as reduction in L-Kyn level at 1 uM measured after 48 hrs by HPLC analysis relative to control; in short: as §1
Target sequence in this assay (P14902 whole entry, looked up): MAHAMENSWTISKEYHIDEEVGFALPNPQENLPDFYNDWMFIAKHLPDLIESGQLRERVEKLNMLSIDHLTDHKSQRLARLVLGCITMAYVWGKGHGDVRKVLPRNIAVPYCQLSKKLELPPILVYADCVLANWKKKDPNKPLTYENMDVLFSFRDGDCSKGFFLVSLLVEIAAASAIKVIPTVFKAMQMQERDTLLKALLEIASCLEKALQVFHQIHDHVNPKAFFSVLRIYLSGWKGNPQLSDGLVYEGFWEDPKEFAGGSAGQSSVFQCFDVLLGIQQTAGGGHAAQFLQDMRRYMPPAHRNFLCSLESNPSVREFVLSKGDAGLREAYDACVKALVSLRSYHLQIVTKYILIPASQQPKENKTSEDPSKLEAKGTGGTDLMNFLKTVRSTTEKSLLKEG

[3] = molecular target: T1, Indoleamine 2,3-dioxygenase 1; assay: Inhibition of IDO1 in IFNgamma-stimulated human A375 cells assessed as reduction in L-Kyn level measured after 48 hrs by HPLC analysis
Target sequence in this assay (P14902 whole entry): as the sequence (P14902 whole entry, looked up) above

Monocyte [4] = assay: Cytotoxicity against PDAC patient derived monocytes assessed as reduction in cell viability at 30 uM measured after 24 hrs by Annexin-V APC/7-AAD staining based flow cytometric analysis; conditions: human
In short: (§2)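 Monocytes from healthy donors (n=3) and from PDAC patients (n=3) were treated for 24 h, with DMSO as control. Viability was normalized to untreated cells. Healthy-donor cells received a range of concentrations; PDAC cells received 30 µM.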

Monocyte [5] = assay: Cytotoxicity against human monocytes assessed as reduction in cell viability at 30 uM measured after 24 hrs by Annexin-V APC/7-AAD staining based flow cytometric analysis; in short: as §2
[6] = Chemical stability of the compound; format: physicochemical
[7] = molecular target: T1, Indoleamine 2,3-dioxygenase 1; assay: Binding affinity to NT650-NHS fluorophore-labeled recombinant human N-terminal His-tagged IDO1 expressed in Escherichia coli measured after 10 mins by microscale thermophoresis assay
Target sequence in this assay (P14902 whole entry): as the sequence (P14902 whole entry, looked up) above

Mus musculus [8] = assay: In vivo inhibition of IDO1 in BALB/c mouse assessed as reduction in L-kyn level at 10 mg/kg, iv measured up to 30 mins by LC-HRMS analysis; format: functional, organism-based
In short: (§3)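 After a single 10 mg/kg i.v. dose in mice, plasma L-Kyn was measured at 0, 2, 5, 15 and 30 min and at 8 h post-injection, and compared with basal level.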

[9] = Inhibition of CYP450 in rat liver microsomes assessed as reduction in aminopyrine N-demethylase activity preincubated for 3 mins followed by NADPH addition and measured after 15 mins by iodometric titration method; format: ADME
In short: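 CYP inhibition read by aminopyrine N-demethylase activity, with IC50 determined from concentration–response curves. Ketoconazole (CYP3A inhibitor) served as reference.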

Mus musculus [10] = assay: In vivo inhibition of IDO1 in BALB/c mouse assessed as reduction in L-kyn level at 10 mg/kg, iv measured after 8 hrs by LC-HRMS analysis; format: functional, organism-based; in short: as §3
[11] = Drug metabolism in CD-1 mouse liver microsomes assessed as benzimidazole oxidation at 50 uM measured after 1 hr by LC-HRMS analysis; format: ADME, Microsome
[12] = Drug metabolism in CD-1 mouse liver microsomes assessed as oxidative N-dealkylation at 50 uM measured after 1 hr by LC-HRMS analysis; format: ADME, Microsome
[13] = Metabolic stability in CD-1 mouse liver microsomes assessed as parent compound remaining at 50 uM measured after 1 hr in presence of NADPH generating system by UV-LC/MS analysis; format: ADME, Microsome; conditions: read-out: Stability
In short: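 Mouse liver microsomes activated with NADPH. Residual parent compound was measured after 1 h incubation.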

[14] = molecular target: T1, Indoleamine 2,3-dioxygenase 1; assay: Selectivity ratio of IC50 for IDO1 in IFNgamma-stimulated human DAN-G cells to IC50 for IDO1 in IFNgamma-stimulated human HepG2 cells
Target sequence in this assay (P14902 whole entry, looked up): as above

[15] = molecular target: T1, Indoleamine 2,3-dioxygenase 1; assay: Selectivity ratio of IC50 for IDO1 in IFNgamma-stimulated human DAN-G cells to IC50 for IDO1 in IFNgamma-stimulated human MCF7 cells
Target sequence in this assay (P14902 whole entry, looked up): as above

[16] = molecular target: T1, Indoleamine 2,3-dioxygenase 1; assay: Selectivity ratio of IC50 for IDO1 in IFNgamma-stimulated human DAN-G cells to IC50 for IDO1 in IFNgamma-stimulated human LXF-289 cells
Target sequence in this assay (P14902 whole entry, looked up): as above

[17] = molecular target: T1, Indoleamine 2,3-dioxygenase 1; assay: Selectivity ratio of IC50 for IDO1 in IFNgamma-stimulated human DAN-G cells to IC50 for IDO1 in IFNgamma-stimulated human A375 cells
Target sequence in this assay (P14902 whole entry, looked up): as above

[18] = molecular target: T1, Indoleamine 2,3-dioxygenase 1; assay: Selectivity ratio of IC50 for IDO1 in IFNgamma-stimulated human DAN-G cells to IC50 for IDO1 in IFNgamma-stimulated human HeLa cells
Target sequence in this assay (P14902 whole entry, looked up): as above

[19] = molecular target: T1, Indoleamine 2,3-dioxygenase 1; assay: Inhibition of IDO1 in IFNgamma-stimulated human DAN-G cells assessed as reduction in L-Kyn level measured after 48 hrs by HPLC analysis; format: cell-based
Target sequence in this assay (P14902 whole entry): as the sequence (P14902 whole entry, looked up) above

[20] = molecular target: T1, Indoleamine 2,3-dioxygenase 1; assay: Inhibition of IDO1 in IFNgamma-stimulated human HepG2 cells assessed as reduction in L-Kyn level measured after 48 hrs by HPLC analysis; format: cell-based
Target sequence in this assay (P14902 whole entry): as the sequence (P14902 whole entry, looked up) above

[21] = molecular target: T1, Indoleamine 2,3-dioxygenase 1; assay: Inhibition of IDO1 in IFNgamma-stimulated human MCF7 cells assessed as reduction in L-Kyn level measured after 48 hrs by HPLC analysis; format: cell-based
Target sequence in this assay (P14902 whole entry): as the sequence (P14902 whole entry, looked up) above

[22] = molecular target: T1, Indoleamine 2,3-dioxygenase 1; assay: Inhibition of IDO1 in IFNgamma-stimulated human LXF-289 cells assessed as reduction in L-Kyn level measured after 48 hrs by HPLC analysis
Target sequence in this assay (P14902 whole entry): as the sequence (P14902 whole entry, looked up) above

[23] = molecular target: T1, Indoleamine 2,3-dioxygenase 1; assay: Inhibition of IDO1 in IFNgamma-stimulated human HeLa cells assessed as reduction in L-Kyn level measured after 48 hrs by HPLC analysis; format: cell-based
[24] = molecular target: Tryptophan 2,3-dioxygenase (Mus musculus, UniProt P48776); assay: Inhibition of mouse TDO transfected in P815 cells assessed as reduction in L-Kyn level measured after 16 hrs by HPLC analysis; format: cell-based
Sequence of Tryptophan 2,3-dioxygenase (P48776 whole entry): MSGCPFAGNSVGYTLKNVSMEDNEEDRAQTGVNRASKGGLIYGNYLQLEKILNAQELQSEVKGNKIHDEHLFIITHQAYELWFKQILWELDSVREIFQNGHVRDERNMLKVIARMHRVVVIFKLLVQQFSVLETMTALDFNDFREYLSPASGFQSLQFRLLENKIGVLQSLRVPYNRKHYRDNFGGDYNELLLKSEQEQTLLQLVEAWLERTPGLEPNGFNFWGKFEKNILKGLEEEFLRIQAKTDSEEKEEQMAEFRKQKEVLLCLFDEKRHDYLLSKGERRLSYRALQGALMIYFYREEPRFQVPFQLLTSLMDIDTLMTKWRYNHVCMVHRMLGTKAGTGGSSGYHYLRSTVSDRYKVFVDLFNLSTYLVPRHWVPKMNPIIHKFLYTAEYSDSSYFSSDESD
In short: (§4)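 P815 mastocytoma cells stably expressing mouse IDO1 (P1.IDO1) or TDO (P1.TDO) were treated with serial dilutions for 16 h. L-Kyn secreted into the culture supernatant was quantified by HPLC, and an IC50 was determined in each line.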

[25] = molecular target: Indoleamine 2,3-dioxygenase 1 (Mus musculus, UniProt P28776); assay: Inhibition of mouse IDO1 transfected in P815 cells assessed as reduction in L-Kyn level measured after 16 hrs by HPLC analysis; format: cell-based; in short: as §4
Sequence of Indoleamine 2,3-dioxygenase 1 (Mus musculus, UniProt P28776) (P28776 whole entry): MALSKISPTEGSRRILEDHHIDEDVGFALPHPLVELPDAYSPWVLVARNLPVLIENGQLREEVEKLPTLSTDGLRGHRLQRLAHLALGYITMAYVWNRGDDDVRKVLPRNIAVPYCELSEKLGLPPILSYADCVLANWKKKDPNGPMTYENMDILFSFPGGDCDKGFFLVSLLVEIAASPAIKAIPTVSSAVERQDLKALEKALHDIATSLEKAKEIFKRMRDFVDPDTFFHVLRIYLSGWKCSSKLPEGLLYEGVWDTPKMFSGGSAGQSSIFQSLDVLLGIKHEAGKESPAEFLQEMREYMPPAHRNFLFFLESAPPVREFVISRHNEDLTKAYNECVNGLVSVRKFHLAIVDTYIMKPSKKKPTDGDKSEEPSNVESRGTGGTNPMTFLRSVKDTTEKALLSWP

[26] = molecular target: T1, Indoleamine 2,3-dioxygenase 1; assay: Inhibition of IDO1 in IFNgamma-stimulated human A375 cells assessed as reduction in L-Kyn level at 10 uM measured after 48 hrs by HPLC analysis relative to control
In short: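 Screen in melanoma A375 cells, which express IDO1 when treated with recombinant human IFN-γ. Cells were left untreated or given 10 µM compound for 48 h. L-Kyn was then measured. Cell viability was also checked.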

[27] = molecular target: T1, Indoleamine 2,3-dioxygenase 1; assay: Inhibition of IDO1 in PDAC patient derived suppressive monocytes co-cultured with human PBMC assessed as reduction in anti-CD3/anti-CD28-stimulated CD3+T cell proliferation at 30 uM preincubated for 4 days followed by co-culturing of monocytes and measured after 24 hrs by flow cytometric analysis
Monocyte [28] = assay: Effect on anti-CD3/anti-CD28-stimulated CD3+T cell proliferation in PDAC patient derived non-suppressive monocytes co-cultured with human PBMC at 30 uM preincubated for 4 days followed by co-culturing of monocytes and measured after 24 hrs by flow cytometric analysis; format: cell-based
In short: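 PDAC patient monocytes (suppressive or non-suppressive) were pre-treated with 30 µM compound or DMSO, then co-cultured for 4 days with Cell Trace-labelled activated CD3+ T cells. T-cell proliferation was read from proliferation peaks and normalized to activated T cells cultured without myeloid cells. Data are mean ± SEM; Mann-Whitney test.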

[29] = Metabolic stability in CD-1 mouse liver microsomes assessed as parent compound remaining at 50 uM measured after 1 hr in presence of NADPH by UV-LC/MS analysis

inhibition [2]: 5%
Compound: O=C(Cc1ccc2c(c1)OCO2)NCc1cccc(Cn2cnc3ccccc32)c1
viability at 48 h, 1 µM [1]: 96%

pIC50 [3]: 6.20 | inhibition [2]: 90%
Compound: Cc1ccc2[nH]c(C(=O)NCc3cccc(Cn4cnc5ccccc54)c3)cc2c1
viability at 48 h, 1 µM [1]: 99%

inhibition [2]: 81%
Compound: O=C(NCc1cccc(Cn2cnc3ccccc32)c1)c1ccc(C(F)(F)F)cc1
viability at 48 h, 1 µM [1]: 97%

inhibition [2]: 0%
Compound: O=C(CCN1CCOCC1)NCc1cccc(Cn2cnc3ccccc32)c1
viability at 48 h, 1 µM [1]: 100%

inhibition [2]: 62%
Compound: O=C(NCc1cccc(Cn2cnc3ccccc32)c1)c1cccs1
viability at 48 h, 1 µM [1]: 98%

inhibition [2]: 77%
Compound: O=C(NCc1cccc(Cn2cnc3ccccc32)c1)c1cc2ccccc2s1
viability at 48 h, 1 µM [1]: 88%

Stability [6]: Unstable | pIC50 [3]: 7.72 | inhibition [2]: 98%
Compound: O=C(NCc1cccc(Cn2cnc3ccc(Br)cc32)c1)c1cc(Br)c[nH]1
viability at 48 h, 1 µM [1]: 99%

pKd [7]: 6.26 | pIC50 [9]: 4.17 | Drug metabolism [11]: Metabolite_Detected | Drug metabolism [12]: Metabolite_Detected | remaining at 1 h, 50 µM [13]: 32% | Ratio IC50 [14]: > 1 | Ratio IC50 [15]: > 1 | Ratio IC50 [16]: > 1 | Ratio IC50 [17]: > 1 | Ratio IC50 [18]: > 1 | pIC50 [19]: 6.22 | pIC50 [20]: 7.37 | pIC50 [21]: 7.68 | pIC50 [22]: 7.85 | pIC50 [23]: 7.19 | pIC50 [24]: 5.26 | pIC50 [25]: 7.90 | inhibition [26]: > 30% | inhibition [2]: 96% | inhibition [27]: Active | remaining at 1 h, 50 µM [29]: 32%
Compound: O=C(NCc1cccc(Cn2cnc3ccccc32)c1)c1cc(Br)c[nH]1
inhibition (Mus musculus [8]): Active | inhibition (Mus musculus [10]): inactive | viability at 48 h, 1 µM [1]: 85 to 100% | Activity (Monocyte [4]): Non-Toxic | Activity (Monocyte [5]): Non-Toxic | Activity (Monocyte [28]): Non-Toxic

inhibition [2]: 32%
Compound: N#Cc1ccc(C(=O)NCc2cccc(Cn3cnc4ccccc43)c2)cc1F
viability at 48 h, 1 µM [1]: 100%

Second part, the compound before the results:

Compound: O=C(NCc1cccc(Cn2cnc3ccccc32)c1)c1ccccc1
viability at 48 h, 1 µM [1]: 98% | inhibition [2]: 32%

Compound: NCCCC(=O)NCc1cccc(Cn2cnc3ccccc32)c1
viability at 48 h, 1 µM [1]: 100% | inhibition [2]: 0%

Compound: NS(=O)(=O)NCCNc1nonc1C(=NO)Nc1ccc(F)c(Br)c1 [EPACADOSTAT]
viability at 48 h, 1 µM [1]: 97% | Activity (Monocyte [4]): Non-Toxic | Activity (Monocyte [5]): Non-Toxic

Compound: COc1ccc2[nH]c(C(=O)NCc3cccc(Cn4cnc5ccccc54)c3)cc2c1
viability at 48 h, 1 µM [1]: 55%

Compound: O=C(NCc1cccc(Cn2cnc3ccccc32)c1)c1ccc(Br)cc1
pIC50 [3]: 6.87 | viability at 48 h, 1 µM [1]: 96% | inhibition [2]: 98%

Compound: O=C(NCc1cccc(Cn2ccc3ccccc32)c1)c1cc(Br)c[nH]1
viability at 48 h, 1 µM [1]: 100% | inhibition [2]: 0%
